MBD2 DNA inh: blocks human MBD2 binding to methylated DNA; Q9UBB5; TR-FRET, MBD2 binding to methylated oligonucleotide; inhibition, % at 4.4 µM; hit rate 0.31% among 370,000; AID 686964; in the data active means inhibition above about 13%
UHRF1 MBD2 ctr: UHRF1 methyl-DNA binding inhibition | UHRF1 binding to methylated oligo, TR-FRET | hit rate 0.75% among 370,000 | inhibition, % at 4.4 µM | AID 687016; in the data active means inhibition above about 21%;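 further: UHRF1 SRA domain binding a hemimethylated CpG hairpin DNA probe; 0% = median of test compound wells and 100% = reference inhibitor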
ABHD5-PLIN5 inh: blocks binding of human ABHD5 to perilipin-5; Split G. princeps luciferase complementation, luminescence, 4 h; inhibition, % at 4 µM; hit rate 0.78% among 360,000;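 active means inhibition above the mean inhibition across every tested compound plus 3 SD, cut at about 22% in these data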;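 further: 0% = DMSO only wells and the 100% control is not disclosed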
Rin1-Abl PPI inh: blocks binding of human Rin1 to Abl. AID 588664. P00519+Q13671. TR-FRET Rin1/Abl binding, biochemical. hit rate 0.4% among 360,000. inhibition, % at 7.35 µM; in the data active means inhibition above about 5%, passing the limit was not always enough
Target sequence (P00519 whole entry, looked up): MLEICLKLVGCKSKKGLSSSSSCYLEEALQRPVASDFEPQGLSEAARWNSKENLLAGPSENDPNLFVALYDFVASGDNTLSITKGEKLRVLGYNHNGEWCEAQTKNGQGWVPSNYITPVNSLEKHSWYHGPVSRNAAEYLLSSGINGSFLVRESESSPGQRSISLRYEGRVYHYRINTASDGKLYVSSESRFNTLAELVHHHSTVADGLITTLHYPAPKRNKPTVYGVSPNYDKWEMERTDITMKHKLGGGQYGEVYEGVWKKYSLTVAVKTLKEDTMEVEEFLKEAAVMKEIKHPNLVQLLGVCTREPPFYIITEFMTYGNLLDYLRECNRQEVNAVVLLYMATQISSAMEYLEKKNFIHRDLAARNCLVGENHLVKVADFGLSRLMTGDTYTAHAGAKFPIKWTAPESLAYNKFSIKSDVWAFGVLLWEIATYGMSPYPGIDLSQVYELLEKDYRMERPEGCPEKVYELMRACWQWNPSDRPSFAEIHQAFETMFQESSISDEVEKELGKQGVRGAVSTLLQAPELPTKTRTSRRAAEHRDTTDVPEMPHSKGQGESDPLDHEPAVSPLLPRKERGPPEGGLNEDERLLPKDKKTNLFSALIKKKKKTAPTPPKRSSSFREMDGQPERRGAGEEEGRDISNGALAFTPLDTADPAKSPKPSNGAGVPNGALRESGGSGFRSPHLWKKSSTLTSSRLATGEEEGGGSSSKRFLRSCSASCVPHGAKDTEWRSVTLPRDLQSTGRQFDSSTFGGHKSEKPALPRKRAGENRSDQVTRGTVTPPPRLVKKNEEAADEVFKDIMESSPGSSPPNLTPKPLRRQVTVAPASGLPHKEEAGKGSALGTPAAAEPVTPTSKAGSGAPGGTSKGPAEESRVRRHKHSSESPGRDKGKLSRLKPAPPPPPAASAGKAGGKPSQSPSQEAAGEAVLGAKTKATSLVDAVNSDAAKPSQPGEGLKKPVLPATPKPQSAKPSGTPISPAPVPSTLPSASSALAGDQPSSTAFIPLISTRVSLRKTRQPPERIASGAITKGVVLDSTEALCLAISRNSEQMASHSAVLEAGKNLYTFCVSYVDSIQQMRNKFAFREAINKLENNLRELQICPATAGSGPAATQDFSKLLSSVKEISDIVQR
Target sequence (Q13671 whole entry, looked up): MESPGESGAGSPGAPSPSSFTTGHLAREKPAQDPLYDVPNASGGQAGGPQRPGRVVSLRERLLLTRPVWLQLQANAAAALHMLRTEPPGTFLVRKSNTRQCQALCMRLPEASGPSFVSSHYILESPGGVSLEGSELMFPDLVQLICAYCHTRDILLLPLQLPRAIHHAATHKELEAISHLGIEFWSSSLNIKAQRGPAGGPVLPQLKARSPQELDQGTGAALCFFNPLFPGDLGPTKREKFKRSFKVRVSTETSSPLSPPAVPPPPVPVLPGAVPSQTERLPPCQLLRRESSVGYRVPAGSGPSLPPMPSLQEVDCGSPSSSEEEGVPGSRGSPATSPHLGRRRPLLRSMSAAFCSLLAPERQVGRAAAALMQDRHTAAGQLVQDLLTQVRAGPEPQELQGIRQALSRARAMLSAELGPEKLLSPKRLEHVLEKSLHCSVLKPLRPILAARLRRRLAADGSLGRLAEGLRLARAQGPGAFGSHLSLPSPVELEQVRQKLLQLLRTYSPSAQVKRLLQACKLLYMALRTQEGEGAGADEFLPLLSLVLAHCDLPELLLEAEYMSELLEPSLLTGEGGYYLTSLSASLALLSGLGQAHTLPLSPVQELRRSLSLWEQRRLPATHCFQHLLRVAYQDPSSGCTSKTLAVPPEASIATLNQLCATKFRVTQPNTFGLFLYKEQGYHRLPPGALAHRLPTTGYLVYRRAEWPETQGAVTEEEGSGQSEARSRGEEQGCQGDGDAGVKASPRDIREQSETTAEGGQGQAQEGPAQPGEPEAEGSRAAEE
Arrestin-AP2 inh: blocks beta-arrestin peptide binding to AP2 adaptin; FITC-arrestin peptide / GST-AP2 beads, flow cytometry; AP2 beta2 appendage carries R879A mutation; inhibition, % at 10 µM; hit rate 0.31% among 340,000; AID 504490;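 active means inhibition above a set limit, near 3 SD of compounds lacking own fluorescence, cut at about 54% in these data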;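 further: plate controls were DMSO wells for no effect and 5 µM unlabelled arrestin peptide for full effect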
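System: GST-AP2 R879A glutathione beads. Medium: PBS with 0.05% Tween 20 and 0.1% BSA. Also added: FITC-arrestin peptide, 50 nM. Incubation: 12 min plus 1 h, RT. Measured by: high-throughput flow cytometry of beads, ex 488, em 535 nm. Evaluation: percent drop in bead-associated FITC signal.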
Beta2AR agonist: agonists of human beta-2 adrenergic receptor inducing internalization; Am2.2-beta2AR cells, FAP receptor internalization, flow cytometry; response, % (no concentration beside the values); hit rate 0.43% among 340,000; AID 504454;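 active means response above a set limit, near 3 SD of response in nonfluorescent compounds, cut at about 42% in these data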
* = called active by the depositor; nt = no result shown. In the library only some 2.5% were active in any assay of this set; here they are far more common.

SMILES	MBD2 DNA inh	UHRF1 MBD2 ctr	ABHD5-PLIN5 inh	Rin1-Abl PPI inh	Arrestin-AP2 inh	Beta2AR agonist
N#CCc1cccnc1Sc1ccc(Cl)cc1	2	26*	5	1	-2	-4
COc1cc(OC)c2ccc(=O)oc2c1C(CCN1CCOCC1)c1ccc2c(c1)OCO2 (centres undefined)	4	26*	4	-1	-6	-3
CCCCN1CC(=O)N2[C@H](C[C@@]3(C)c4ccccc4N(S(=O)(=O)c4ccccc4)[C@@H]23)C1=O	-2	6	nt	nt	nt	nt
C/C(=N\Nc1nc2ccccc2[nH]1)c1ccc(N2CCOCC2)cc1	3	33*	2	-7	-8	9
O=C(Nc1ccc(OCc2ccccc2)cc1)c1ccccc1	6	65*	-7	-2	3	9
CCCCCCNC(=O)O[C@H]1Cn2c(=O)n(CCCCCC)c(=O)n2[C@@H]2CN(S(=O)(=O)c3ccc(C)cc3)C[C@]12O	1	9	-13	-3	nt	nt
COc1cccc(/C=C/C(=O)OCC(=O)NCCC2=CCCCC2)c1	1	37*	0	0	2	-1
COc1cc(C2Nc3cccc4cccc(c34)N2)ccc1OC(C)=O	nt	nt	3	1	51	11
COc1ccc(NC(=O)c2cc3c(C)nn(-c4ccccc4)c3s2)cc1	6	4	nt	nt	nt	nt
Cc1cc(C)cc(C(=O)OCCCN(C)C2CN(Cc3cn(Cc4ccc([N+](=O)[O-])cc4)nn3)S(=O)(=O)C2)c1 (centres undefined)	7	11	nt	nt	nt	nt
Cn1c(OCc2ccco2)nc2c1c(=O)n(Cc1ccc(Cl)c(Cl)c1)c(=O)n2C	nt	nt	4	-1	81*	-4
Cc1nc(N2CCN(C(=O)C3CCCCC3)CC2)c2c3c(sc2n1)CCCC3	0	0	nt	nt	nt	nt
NC(N)=N/N=C/c1ccc(OCc2ccccc2Cl)cc1	-4	-4	6	-6	-2	53*
Cc1cc(C)nc(NS(=O)(=O)c2ccc(NC(=O)c3ccco3)cc2)n1	-3	2	2	0	4	-6
CN1C2=N[C@H](c3cccc(C(F)(F)F)c3)CC(=O)N2/C(=C\c2ccccc2)[C@H]1c1ccccc1	3	0	nt	nt	nt	nt
CN(C)CCCNC(=O)C[C@H]1C[C@H](C(=O)N2CCCCC2)[C@@]2(CCc3ccccc3)c3[nH]c4cc(-c5ccco5)ccc4c3CCN2C1=O	-7	-2	22*	-2	-1	31
CCCCc1ccc(NC(=O)CSC2=NN3CCCC(=O)N=C3S2)cc1	5	7	-3	1	17	71*
CC(C)n1c(SCC(=O)NC2CCCCC2)nnc1-c1ccco1	-5	43*	1	2	-8	-7
CCn1c(COc2ccc(Cl)cc2)nnc1SCC(=O)Nc1ccc(Oc2ccccc2)cc1	2	10	nt	nt	nt	nt
O=C(Nc1nccs1)C1CCCN1S(=O)(=O)c1ccc(Cl)cc1 (centres undefined)	3	25*	4	-2	-1	-19
CN(C)c1cccc(-c2cnc(N3CCC(C(N)=O)CC3)nc2)c1	-3	1	nt	nt	nt	nt
Cc1ccc(S(=O)(=O)NCc2ccccc2)cc1C(=O)N(C)CC(=O)Nc1ccccc1Br	1	22*	-4	2	0	7
C#CCOCCOCCOCCNc1nc(N2CCN(C(=O)CCCCCCCCCCNC(=O)[C@H]([C@@H](C)CC)n3cc(CCCCCN)nn3)CC2)nc(N2CCN(C(=O)CCCCCCCCCCNC(=O)[C@H]([C@@H](C)CC)n3cc(CCCCN=C(N)N)nn3)CC2)n1	nt	nt	59*	4	15	-507
Cc1ccc(F)cc1C(=O)N1CCOCC1c1cc(C(=O)Nc2ccccc2)no1 (centres undefined)	-1	33*	4	-1	nt	nt
Fc1cccc(Cc2c(-c3ccccc3)nc3c4ccccc4ccn23)c1	8	21*	-1	nt	nt	nt
SMILES	MBD2 DNA inh	UHRF1 MBD2 ctr	ABHD5-PLIN5 inh	Rin1-Abl PPI inh	Arrestin-AP2 inh	Beta2AR agonist
COc1ccc(S(=O)(=O)Nc2cccc(S(=O)(=O)N(C)C)c2)cc1[N+](=O)[O-]	8	23*	-11	0	0	-6
CC(=O)Nc1ccc(C2=NNC(=Nc3cccc(S(=O)(=O)N(C)C)c3)SC2)cc1	nt	nt	58*	4	-3	-3
Cc1c(N2C(=O)c3ccccc3C2=O)c(=O)n(-c2ccccc2)n1C	-2	1	-2	1	-4	-3
COc1ccc(Nc2nc(-c3ccccc3)nc3ccccc23)cc1	-6	-5	2	5	4	-4
O=C(Nc1ccccc1F)C1CCN(C(=O)NCc2ccccc2)CC1	3	24*	-6	4	20	1
Cc1cc(C)c2c(=O)n(CC(=O)NCCCN3CCOCC3)sc2n1	nt	nt	50*	-2	11	-3
CCOC(=O)N1CCN(C(=O)C[C@H]2C[C@@]3(C(=O)OC)C(=C[C@H](COCc4ccccc4)O[C@@H]3C)N(Cc3ccccc3)C2=O)CC1	1	1	nt	nt	nt	nt
COc1ccc(NC(=O)/C(Cl)=C(/Cl)S(=O)Cc2ccc(Cl)cc2)cn1 (centres undefined)	0	1	96*	0	13	-401
CCSc1nc2ccccc2n1C(=O)/C=C/c1ccc(OC)c(OC)c1	2	-2	20	-1	1	42*
c1ccc(CCNc2nc3ccccc3s2)cc1	5	21*	5	-4	15	15
COC(=O)C1=C(C)N(C2CCCCC2)C(=O)/C1=C\c1cccs1	-4	53*	-4	3	7	-2
COc1cccc(-c2nnc3n2N=C(c2ccc(Cl)cc2)CS3)c1	4	-1	nt	nt	nt	nt
COC(=O)c1ccc2nc(-c3ccc(C#N)cc3)c(Cc3cccc(Cl)c3)n2c1	3	21*	-2	nt	nt	nt
O=C(c1ccncc1)N1CC[C@H]2[C@H](CCCN2Cc2cc(F)cc(F)c2)C1	3	-1	nt	nt	nt	nt
COc1cc(C(=O)c2nccc3cc(OC)c(OC)cc23)c([N+](=O)[O-])cc1OC	-2	28*	-3	2	15	6
COC(=O)C1CN(Cc2cn(Cc3ccc(OC)cc3)nn2)CCS(=O)(=O)N1Cc1ccc(F)cc1 (centres undefined)	-8	-1	nt	nt	nt	nt
O=C(COC(=O)c1ccccc1Cl)Nc1cccnc1Cl	-2	-1	11	4	37	-4
Fc1ccc(C2Nc3cccc4cccc(c34)N2)cc1	-8	-3	-11	2	31	21
Cc1cccc(NS(=O)(=O)c2cc(OCC(N)=O)c(C)cc2Cl)c1	-5	1	7	1	5	15
O=C1CCCC/C1=C/Nc1cccc(C(F)(F)F)c1	7	24*	-3	4	2	-4
Cc1ccc(-c2cc(-c3nnc4sc(COc5ccccc5)nn34)[nH]n2)cc1	-1	-3	nt	nt	nt	nt
O=C(c1cc(Cl)cc(Cl)c1)N1CCC(Oc2cccnc2)CC1	-4	0	nt	nt	nt	nt
O=C(NCCCNc1ccc(C(F)(F)F)cc1[N+](=O)[O-])c1ccc(Cl)cc1	0	52*	1	0	4	-6
C[C@H](CO)N1C[C@H](C)[C@@H](CN(C)C(=O)Nc2ccccc2)Oc2ncc(C#CC3CCCCC3)cc2C1=O	5	22*	1	-1	nt	nt

Screens from PubChem BioAssay.
